Results on ten compounds are retold here after ChEMBL document CHEMBL1126175, “Synthesis and antibacterial activity of new tetracyclic quinolone antibacterials” (J Med Chem, 1992).

Values after ≈ are worked out from the molar mass of the structure shown.

Experiment [1] concerns Escherichia coli. Kind of experiment: In vitro antibacterial activity against Escherichia coli KC-14, Ec(K), (gram-negative). Type of experiment: functional. The essentials:
(§1)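 MIC by serial 2-fold agar dilution on Mueller–Hinton agar; inoculum about 10^6 CFU/mL; MIC taken as lowest concentration preventing visible growth after 18 h at 37 °C.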

Experiment [2] relates to Enterococcus faecalis. Kind of experiment: In vitro antibacterial activity against Enterococcus faecalis IID 682,[…],(gram-positive). Type of experiment: functional. The procedure, abridged: as §1
For experiment [3], the system named is Staphylococcus aureus. Kind of experiment: In vitro antibacterial activity against staphylococcus aureus FDA 209P JC-1,Sa(F)(gram-positive). Type of experiment: functional. The procedure, abridged: as §1
The subject of experiment [4] is Staphylococcus epidermidis. Kind of experiment: In vitro antibacterial activity against staphylococcus epidermidis IAM 1296, (gram-positive). Type of experiment: functional. The procedure, abridged: as §1
For experiment [5], the system named is Pseudomonas aeruginosa. Kind of experiment: In vitro antibacterial activity against Pseudomonas aeruginosa IFO 3445,Pa(I),(gram-negative). Type of experiment: functional. The procedure, abridged:
as §1

Experiment [6] has as its system Pseudomonas aeruginosa. Kind of experiment: In vitro antibacterial activity against Pseudomonas aeruginosa E-2,Pa(E),(gram-negative). Type of experiment: functional. The procedure, abridged:
as §1

The test system of experiment [7] is Staphylococcus aureus. Kind of experiment: In vitro antibacterial activity against staphylococcus aureus IID 803,(gram-positive). Type of experiment: functional. The procedure, abridged:
as §1

Experiment [8] deals with Klebsiella pneumoniae. Kind of experiment: In vitro antibacterial activity against klebsiella pneumoniae B54,Kp,(gram-negative). Type of experiment: functional.
The test system of experiment [9] is Escherichia coli. Kind of experiment: In vitro antibacterial activity against Escherichia coli NIHJ JC-2,(gram-negative).
Experiment [10] concerns Escherichia coli. Kind of experiment: In vitro antibacterial activity was measured against nalidixic acid resistant strain 1 from Escherichia coli KC-14. Type of experiment: functional. The essentials: (§2)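 MIC by serial 2-fold agar dilution on Mueller–Hinton agar, inoculum about 10^6 CFU/mL. Plates were incubated 37 °C for 18 h. MIC was the lowest concentration preventing visible growth.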

The test system of experiment [11] is Escherichia coli. Kind of experiment: In vitro antibacterial activity was measured against nalidixic acid resistant strain 7 from Escherichia coli KC-14. Type of experiment: functional. The essentials: as §2
For experiment [12], the system named is Escherichia coli. Kind of experiment: In vitro antibacterial activity was measured against nalidixic acid resistant strain 2 from Escherichia coli KC-14. Type of experiment: functional. The essentials: as §2
For experiment [13], the system named is Escherichia coli. Kind of experiment: In vitro antibacterial activity was measured against nalidixic acid resistant strain 4 from Escherichia coli KC-14. Type of experiment: functional. The essentials: as §2
The subject of experiment [14] is Escherichia coli. Kind of experiment: In vitro antibacterial activity was measured against nalidixic acid resistant strain 3 from Escherichia coli KC-14. Type of experiment: functional. The procedure, abridged:
as §2

Experiment [15] concerns Escherichia coli. Kind of experiment: In vitro antibacterial activity was measured against nalidixic acid resistant strain 6 from Escherichia coli KC-14. Type of experiment: functional. The essentials:
as §2

The subject of experiment [16] is Escherichia coli. Kind of experiment: In vitro antibacterial activity was measured against nalidixic acid resistant strain 5 from Escherichia coli KC-14. Type of experiment: functional. The procedure, abridged:
as §2

As usually defined, the MIC is the smallest concentration in the dilution series that meets the test's criterion for growth inhibition. Read a low MIC as inhibition by little substance. For `CN1CCN(c2c(F)cc3c(=O)cc4scc5n4c3c2OC5)CC1`, the minimal inhibitory concentration (MIC) in experiment [1], in experiment [2], in experiment [3], in experiment [4], in experiment [5] and in [6] was more than 100 µg/mL each time. Besides, the MIC in experiment [7], in experiment [8] and in experiment [9] was more than 100 µg/mL in each case.
Take `CN(C)c1c(F)cc2c(=O)c(C(=O)O)c3scc4n3c2c1OC4`: the MIC in experiment [1] worked out at 0.39 µg/mL (≈ 1.17 µM); in [2] it was 0.78 µg/mL (≈ 2.33 µM); in experiment [3], 0.2 µg/mL (≈ 0.598 µM); in [4] it was 0.1 µg/mL (≈ 0.299 µM); in experiment [5] it was 1.56 µg/mL (≈ 4.67 µM); in experiment [6], 6.25 µg/mL (≈ 18.7 µM). For the same compound, the MIC in experiment [7] was 0.1 µg/mL (≈ 0.299 µM); in experiment [8], 0.2 µg/mL (≈ 0.598 µM); in [9] it was 0.39 µg/mL (≈ 1.17 µM).
As to `CCn1cc(C(=O)O)c(=O)c2cc(F)c(N3CCNCC3)nc21` [ENOXACIN], the MIC was 0.2 µg/mL (≈ 0.624 µM) in [1]; 3.13 µg/mL (≈ 9.77 µM) in [2]; 0.78 µg/mL (≈ 2.44 µM) in experiment [3]; 3.13 µg/mL (≈ 9.77 µM) in experiment [4]; 1.56 µg/mL (≈ 4.87 µM) in [5]; 1.56 µg/mL (≈ 4.87 µM) in experiment [6]. In addition, the MIC in [7] turned out to be 0.78 µg/mL (≈ 2.44 µM); in experiment [8], 0.1 µg/mL (≈ 0.312 µM); in [9], 0.2 µg/mL (≈ 0.624 µM).
Turning to `C[C@@H]1CN(c2c(F)cc3c(=O)c(C(=O)O)c4scc5n4c3c2OC5)C[C@H](C)N1.Cl`, the minimal inhibitory concentration (MIC) in [1] is 0.1 µg/mL; in experiment [2] it was 0.78 µg/mL; in [3], 0.2 µg/mL; in experiment [4], 0.39 µg/mL; in experiment [5], 3.13 µg/mL; in experiment [6], 3.13 µg/mL. Further, the results for the minimum inhibitory concentration (MIC) in experiment [7], in experiment [8] and in experiment [9] were 0.2 µg/mL, 0.39 µg/mL and 0.2 µg/mL, respectively.
Regarding `O=C(O)c1c(=O)c2cc(F)c(N3CCC(O)C3)c3c2n2c(csc12)CO3` (stereo not given), the minimal inhibitory concentration (MIC) is 0.05 µg/mL (≈ 0.133 µM) in [1]; more than 3.13 µg/mL in experiment [10]; 0.2 µg/mL (≈ 0.531 µM) in experiment [11]; 0.2 µg/mL (≈ 0.531 µM) in experiment [2]; 0.025 µg/mL (≈ 0.0664 µM) in experiment [3]; more than 3.13 µg/mL in [12]. In addition, the MIC in [13] is 0.78 µg/mL (≈ 2.07 µM); in experiment [14], 0.78 µg/mL (≈ 2.07 µM); in experiment [15], 0.39 µg/mL (≈ 1.04 µM); in experiment [16] it was 0.78 µg/mL (≈ 2.07 µM); in experiment [4] it was 0.2 µg/mL (≈ 0.531 µM); in [5], 0.39 µg/mL (≈ 1.04 µM). The minimal inhibitory concentration (MIC) worked out at 0.39 µg/mL (≈ 1.04 µM) in experiment [6], 0.025 µg/mL (≈ 0.0664 µM) in [7], 0.05 µg/mL (≈ 0.133 µM) in [8] and 0.05 µg/mL (≈ 0.133 µM) in experiment [9].
Consider `Cl.O=C(O)c1cn(C2CC2)c2cc(N3CCNCC3)c(F)cc2c1=O` [CIPROFLOXACIN HYDROCHLORIDE], for which the minimum inhibitory concentration (MIC) in experiment [2] was found to be 0.78 µg/mL; in experiment [3], 0.2 µg/mL; in [4], 1.56 µg/mL; in experiment [5] it was 0.78 µg/mL; in experiment [6], 0.78 µg/mL; in [7], 0.78 µg/mL. In experiment [9], this compound gave a minimum inhibitory concentration (MIC) of 0.05 µg/mL.
As to `O=C(O)c1c(=O)c2cc(F)c(N3C[C@H](O)[C@@H](O)C3)c3c2n2c(csc12)CO3`, the MIC in experiment [1] is 3.13 µg/mL (≈ 7.98 µM); in [2], more than 25 µg/mL; in experiment [3], 1.56 µg/mL (≈ 3.98 µM); in experiment [4] it was more than 25 µg/mL; in experiment [5], more than 25 µg/mL; in experiment [6] it was more than 25 µg/mL. Also, the values for the minimal inhibitory concentration (MIC) in experiment [7], in [8] and in experiment [9] were 1.56 µg/mL (≈ 3.98 µM), 1.56 µg/mL (≈ 3.98 µM) and 3.13 µg/mL (≈ 7.98 µM), respectively.
In the case of `O=C(O)c1c(=O)c2cc(F)c(N3CCCCC3)c3c2n2c(csc12)CO3`, the minimal inhibitory concentration (MIC) in experiment [1] was 3.13 µg/mL (≈ 8.36 µM); in [2], 1.56 µg/mL (≈ 4.17 µM); in experiment [3] it was 0.1 µg/mL (≈ 0.267 µM); in experiment [4] it was 0.2 µg/mL (≈ 0.534 µM); in experiment [5], 12.5 µg/mL (≈ 33.4 µM); in [6], 6.25 µg/mL (≈ 16.7 µM). Further, the minimum inhibitory concentration (MIC) in [7] amounted to 0.1 µg/mL (≈ 0.267 µM); in experiment [8], 1.56 µg/mL (≈ 4.17 µM); in experiment [9], 0.78 µg/mL (≈ 2.08 µM).
For the compound `O=C(O)c1c(=O)c2cc(F)c(N3CCSCC3)c3c2n2c(csc12)CO3`, the MIC is 0.39 µg/mL (≈ 0.994 µM) in experiment [1]; 3.13 µg/mL (≈ 7.98 µM) in experiment [2]; 0.05 µg/mL (≈ 0.127 µM) in [3]; 0.1 µg/mL (≈ 0.255 µM) in experiment [4]; 6.25 µg/mL (≈ 15.9 µM) in experiment [5]; 3.13 µg/mL (≈ 7.98 µM) in experiment [6]. The minimum inhibitory concentration (MIC) came to 0.05 µg/mL (≈ 0.127 µM) in experiment [7], 0.39 µg/mL (≈ 0.994 µM) in experiment [8] and 0.39 µg/mL (≈ 0.994 µM) in experiment [9].
Regarding `O=C(O)c1c(=O)c2cc(F)c(N3CCNCC3)c3c2n2c(csc12)CO3`, the minimum inhibitory concentration (MIC) in [1] was 0.1 µg/mL (≈ 0.266 µM); in experiment [2], 0.78 µg/mL (≈ 2.08 µM); in experiment [3], 0.39 µg/mL (≈ 1.04 µM); in experiment [4], 1.56 µg/mL (≈ 4.16 µM); in experiment [5], 0.78 µg/mL (≈ 2.08 µM); in experiment [6], 0.78 µg/mL (≈ 2.08 µM). In addition, the minimal inhibitory concentration (MIC) in experiment [7] turned out to be 0.39 µg/mL (≈ 1.04 µM); in [8], 0.05 µg/mL (≈ 0.133 µM); in experiment [9] it was 0.1 µg/mL (≈ 0.266 µM).
